In paper PMC11397428 (Science Advances, 2024):
≈ marks a conversion by molar mass, not a printed value. Where a SMILES comes first, the peptide text is derived from it. The star is where a group is joined. Phenylacetyl(4-Ph) = O=C(Cc1ccc(-c2ccccc2)cc1)*

How the values were obtained:
[1] = tested on: human embryonic kidney (HEK) 293T; assay: Cytocompatibility, MTT assay; type: cell-based; settings: 24 h, n = 9
Method in brief: (§1)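 Cell lines grown with 10% FBS and 1% penicillin-streptomycin. Seeded at 1 × 10^4 cells per well and allowed 24 hours to attach. Medium then replaced with fresh medium containing test peptide at a range of concentrations. Viability read by MTT after 24 hours of co-incubation.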

DC2.4 = assay: Cytocompatibility, MTT assay; type: cell-based, murine; settings: 24 h, n = 9
Method in brief: as §1

RAW264.7 = assay: Cytocompatibility, MTT assay; type: cell-based, murine; settings: 24 h, n = 9
Method in brief: as §1

[2] = tested on: human bronchial epithelial cells (BEAS-2B); assay: Cytocompatibility, MTT assay; type: cell-based; settings: 24-hour coincubation
Method in brief: as §1

[3] = tested on: HS-5 (human marrow stromal cells); assay: Cytocompatibility, MTT assay; type: cell-based; settings: 24 h, n = 9
Method in brief: as §1

[4] = tested on: multidrug-resistant Escherichia coli (MRE); assay: MIC against MRE; type: cell-based; settings: n = 3 biologically replicates
[5] = Pharmacokinetic study of SPRAY-BLKR-NPs in ALI mice; type: in vivo, mouse
red blood cells (RBCs) = assay: Hemolysis assay; type: cell-based, New Zealand rabbit; settings: 3 hours, 37°C, PBS; for hemolytic activity: 256 μM, n = 9
Method in brief: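 Freshly drawn rabbit blood diluted tenfold in PBS. RBCs pelleted and washed eight times with PBS. Peptide stocks made in PBS at 512 μM and diluted twofold six times. RBCs incubated with peptide for 3 hours at 37°C; 1% Triton X-100 as positive control, PBS as negative control. Samples spun at 10,000 rpm for 10 min; hemolysis calculated from supernatant absorbance at 570 nm.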

healthy mice = assay: Immunomodulation and toxicity in healthy mice; type: in vivo, mouse
MRE-induced ALI = assay: Comparison with ceftazidime in MRE-infected mice; type: in vivo, mouse; settings: ceftazidime/avibactam 32/8 mg kg^−1 subcutaneous every 12 hours; n = 12
[6] = tested on: bone marrow–derived macrophages (BMDMs); assay: M2 macrophage polarization of BMDMs, CD206/CD86 flow cytometry; type: cell-based, mouse; settings: M1 positive control LPS 10 ng ml^−1 and IFN-γ 20 ng ml^−1
BMDMs = assay: Endocytosis mode of FITC-BLKR with endocytosis inhibitors; type: cell-based, mouse; settings: FITC-BLKR 16 μM, 15 min; EIPA 50 μM, CPZ 40 μM, Filipin III 5 μg ml^−1; n = 3
[7] = Pulmonary biodistribution of FITC-labeled peptide, CLSM; type: in vivo, mouse; settings: 128 μM, 50 μl intratracheal, 1 h
Method in brief: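 Acute lung injury induced in BALB/c mice by intratracheal LPS (10 mg kg^−1). FITC-labelled peptide (128 μM, 50 μl) then given intratracheally, n = 3. Lungs taken 1 hour after dosing. Sections stained for CD68 (macrophages) with DAPI counterstain and imaged by confocal microscopy.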

For `CC(C)C[C@H](NC(=O)[C@H](Cc1ccccc1)NC(=O)[C@H](Cc1ccccc1)NC(=O)Cc1ccc(-c2ccccc2)cc1)C(=O)N[C@@H](CCCCN)C(=O)N[C@@H](CCCNC(=N)N)C(=O)N[C@H](C(=O)N[C@@H](Cc1c[nH]c2ccccc12)C(=O)N[C@@H](CCCCN)C(=O)N[C@@H](CCCNC(=N)N)C(=O)O)C(C)C` [BLKR] ({Phenylacetyl(4-Ph)}-FFLKRVWKR-OH), the “cytotoxicity, HEK 293T” value [1] was “no significant cytotoxicity”, the “cytotoxicity, DC2.4” value (DC2.4) was “no significant cytotoxicity” and the “cytotoxicity, RAW264.7” value (RAW264.7) was “no significant cytotoxicity”. For the same compound, the “cytotoxicity toward BEAS-2B” value [2] was “no notable cytotoxicity”, the “cytotoxicity, HS-5” value [3] was “no significant cytotoxicity” and the “MIC against MRE” value [4] was 16 µM (≈ 23.6 µg/mL). For the same compound, the “BLKR left in entire respiratory tract” value ([5]; ALI mice, single dose 18.42 μg per mouse, 12 hours after administration) was about 10%, the “pulmonary area under the curve relative to kidney” value ([5]; within 24 hours) was over 154.13 times and the “pulmonary area under the curve relative to liver” value ([5]; within 24 hours) was “more than 47.90 times”. The hemolytic activity (red blood cells (RBCs)) was “no detectable hemolytic activity”, the “monocyte infiltration in the alveolar site, histology” value (healthy mice; 128 or 256 μM, 50 μl twice) was “no monocyte infiltration was observed” and the “inflammatory cell infiltration in lung, histology” value (healthy mice; 512 or 1204 μM) was “inflammatory cell infiltration occurred in lung”. For the same compound, the “monocyte percentage in peripheral blood” value (healthy mice; all the tested concentrations, n = 3) was “no elevation of monocyte percentage”.
With `CC(C)(O/N=C(\C(=O)N[C@@H]1C(=O)N2C(C(=O)[O-])=C(C[n+]3ccccc3)CS[C@H]12)c1csc(N)n1)C(=O)O` [Ceftazidime] the 2-day survival rate (MRE-induced ALI) was 58.3%.
For lipopolysaccharide [LPS], the “CD86+ macrophage in the total population” value [6] was “more than 80%”.
In the case of `CCN(c1nc(N)c(C(=O)NC(=N)N)nc1Cl)C(C)C` [EIPA, ethyl-isopropyl-amiloride], the “loss of BLKR uptake quantified by FITC intensity” value (“loss of BLKR uptake quantified” below) (BMDMs) is reported as 22.14%.
With `CC[C@H](C)[C@H](NC(=O)[C@H](CC(C)C)NC(=O)[C@H](CCCNC(=N)N)NC(=O)[C@H](Cc1ccccc1)NC(=O)[C@H](Cc1ccccc1)NC(=O)Cc1ccc(-c2ccccc2)cc1)C(=O)N[C@@H](CCCNC(=N)N)C(=O)N[C@@H](Cc1ccc(O)cc1)C(=O)N[C@@H](CCSC)C(=O)N[C@@H](C)C(=O)N[C@@H](CCCCN)C(=O)O` [BRLI] ({Phenylacetyl(4-Ph)}-FFRLIRYMAK-OH) the hemolysis rate (red blood cells (RBCs); 128 μM) was 7.49%.
In the case of `CC[C@H](C)[C@H](NC(=O)[C@H](CCCCN)NC(=O)[C@H](Cc1ccccc1)NC(=O)[C@H](Cc1ccccc1)NC(=O)Cc1ccc(-c2ccccc2)cc1)C(=O)N[C@H](C(=O)N[C@@H](CCCCN)C(=O)N[C@H](C(=O)N[C@@H](C)C(=O)N[C@@H](CCCCN)C(=O)O)C(C)C)[C@@H](C)CC` [BKII] ({Phenylacetyl(4-Ph)}-FFKIIKVAK-OH), the “cytotoxicity toward BEAS-2B” value [2] is reported as “no notable cytotoxicity” and the hemolytic activity (red blood cells (RBCs)) is reported as “no detectable hemolytic activity”.
For `CN(C)CCCN1c2ccccc2Sc2ccc(Cl)cc21` [CPZ, chlorpromazine], the “loss of BLKR uptake quantified” value (BMDMs) was 24.47%.
With `CC(C)C[C@H](N)C(=O)N[C@@H](CCCCN)C(=O)N[C@@H](CCCNC(=N)N)C(=O)N[C@H](C(=O)N[C@@H](Cc1c[nH]c2ccccc12)C(=O)N[C@@H](CCCCN)C(=O)N[C@@H](CCCNC(=N)N)C(=O)O)C(C)C` [LKR] (H-LKRVWKR-OH) the “accumulation in injured lung tissue” value [7] was “extremely little accumulation”.
With `CCCCC[C@@H](O)[C@H]1C(=O)O[C@H](C)[C@@H](O)/C=C/C=C/C=C/C=C/C=C(\C)[C@@H](O)C[C@H](O)C[C@H](O)C[C@H](O)C[C@H](O)C[C@H](O)C[C@@H]1O` [Filipin III] the “loss of BLKR uptake quantified” value (BMDMs) was 43.01%.
